Assay results: ChEMBL document CHEMBL4406804, “Discovery of a Potent Steroidal Glucocorticoid Receptor Antagonist with Enhanced Selectivity against the Progesterone and Androgen Receptors (OP-3633)” (J Med Chem, 2019)
In brackets after ≈: the same amount, converted by molar mass.

Key:
[1] = system: Mus musculus; test: Unbound plasma concentration in hsd:athymic Nude-Foxn1nu mouse xenografted with human HCC1806 cells at 150 mg/kg, po administered as single dose via gavage and measured after 1 to 6 hrs […]; assay type: ADME, organism-based; settings: in vivo
Summary of the method: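 Mice bearing HCC1806 xenografts received a bolus oral dose of cortisol at 5 mg/kg to activate GR, plus a single oral gavage dose of the test agent at 150 mg/kg. An unbound plasma concentration-time profile was taken up to 6 h, with n = 3 mice per group.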

[2] = biological target: T1, Androgen receptor (Homo sapiens, UniProt P10275); test: Agonist activity at human androgen receptor in human LNCAP cells harboring firefly luciferase gene after 20 hrs by One-Glo luciferase reporter gene assay; assay type: cell-based
T1 sequence (P10275 whole entry): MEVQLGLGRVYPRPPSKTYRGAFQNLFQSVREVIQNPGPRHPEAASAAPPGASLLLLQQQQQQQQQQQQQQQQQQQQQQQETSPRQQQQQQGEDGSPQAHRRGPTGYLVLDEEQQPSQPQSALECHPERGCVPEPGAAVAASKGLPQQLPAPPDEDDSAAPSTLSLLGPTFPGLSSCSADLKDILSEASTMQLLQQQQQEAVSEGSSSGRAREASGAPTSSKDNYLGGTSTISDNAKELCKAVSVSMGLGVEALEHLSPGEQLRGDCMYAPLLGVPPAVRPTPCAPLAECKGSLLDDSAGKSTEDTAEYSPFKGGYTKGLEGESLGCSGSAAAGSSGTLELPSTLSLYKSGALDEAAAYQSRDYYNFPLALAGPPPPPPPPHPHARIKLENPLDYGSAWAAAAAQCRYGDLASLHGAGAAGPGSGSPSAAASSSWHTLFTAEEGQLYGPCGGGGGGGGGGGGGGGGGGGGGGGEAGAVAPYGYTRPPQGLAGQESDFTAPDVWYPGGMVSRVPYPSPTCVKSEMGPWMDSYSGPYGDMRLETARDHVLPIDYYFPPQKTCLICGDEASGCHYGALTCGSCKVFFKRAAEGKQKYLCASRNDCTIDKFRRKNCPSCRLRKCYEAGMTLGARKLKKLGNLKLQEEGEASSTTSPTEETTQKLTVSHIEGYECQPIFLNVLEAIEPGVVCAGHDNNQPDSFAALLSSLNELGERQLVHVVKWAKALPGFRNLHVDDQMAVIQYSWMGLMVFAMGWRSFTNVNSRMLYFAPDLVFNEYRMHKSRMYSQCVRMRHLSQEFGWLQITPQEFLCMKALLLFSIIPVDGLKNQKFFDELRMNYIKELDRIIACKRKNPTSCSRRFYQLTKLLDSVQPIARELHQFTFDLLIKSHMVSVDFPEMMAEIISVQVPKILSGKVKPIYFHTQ

[3] = biological target: T2, Glucocorticoid receptor (Homo sapiens, UniProt P04150); test: Antagonist activity at human glucocorticoid receptor expressed in CHO-K1 cells harboring firefly luciferase gene after 20 hrs by One-Glo luciferase reporter gene assay; assay type: cell-based
T2 sequence (P04150 whole entry): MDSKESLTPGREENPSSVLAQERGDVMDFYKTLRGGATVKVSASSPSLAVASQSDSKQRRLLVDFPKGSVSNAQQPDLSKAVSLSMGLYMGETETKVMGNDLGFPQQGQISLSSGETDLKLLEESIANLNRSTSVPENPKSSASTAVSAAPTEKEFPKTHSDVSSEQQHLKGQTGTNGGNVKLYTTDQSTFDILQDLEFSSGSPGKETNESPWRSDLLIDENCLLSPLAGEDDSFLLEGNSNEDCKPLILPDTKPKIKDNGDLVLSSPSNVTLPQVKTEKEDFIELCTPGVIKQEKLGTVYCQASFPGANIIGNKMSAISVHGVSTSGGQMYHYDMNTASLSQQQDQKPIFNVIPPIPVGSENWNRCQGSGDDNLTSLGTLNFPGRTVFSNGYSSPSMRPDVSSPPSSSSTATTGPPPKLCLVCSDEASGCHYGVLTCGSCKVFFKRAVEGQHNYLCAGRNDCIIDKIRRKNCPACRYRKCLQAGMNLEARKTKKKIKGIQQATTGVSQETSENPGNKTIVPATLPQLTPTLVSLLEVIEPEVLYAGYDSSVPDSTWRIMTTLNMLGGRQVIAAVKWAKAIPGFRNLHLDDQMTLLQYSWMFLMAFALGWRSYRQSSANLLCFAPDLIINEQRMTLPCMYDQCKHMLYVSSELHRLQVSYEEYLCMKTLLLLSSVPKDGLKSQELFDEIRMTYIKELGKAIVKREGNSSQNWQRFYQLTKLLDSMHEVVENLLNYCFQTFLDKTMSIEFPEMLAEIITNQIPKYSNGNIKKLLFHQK

[4] = biological target: T1, Androgen receptor; test: Agonist activity at human androgen receptor in human LNCAP cells harboring firefly luciferase gene after 20 hrs by One-Glo luciferase reporter gene assay relative to mifepristone; assay type: cell-based
Summary of the method: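 Cell-based luciferase reporter assays for GR, AR and PR, run in agonist and antagonist modes. Potency and Emax are averages of at least two determinations, reported with SD.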

[5] = biological target: CYP3A4 (Homo sapiens, UniProt P08684); test: Inhibition of CYP3A4 (unknown origin) at 10 uM using midazolam as substrate relative to control; assay type: ADME; settings: probe midazolam
CYP3A4, sequence (P08684 whole entry): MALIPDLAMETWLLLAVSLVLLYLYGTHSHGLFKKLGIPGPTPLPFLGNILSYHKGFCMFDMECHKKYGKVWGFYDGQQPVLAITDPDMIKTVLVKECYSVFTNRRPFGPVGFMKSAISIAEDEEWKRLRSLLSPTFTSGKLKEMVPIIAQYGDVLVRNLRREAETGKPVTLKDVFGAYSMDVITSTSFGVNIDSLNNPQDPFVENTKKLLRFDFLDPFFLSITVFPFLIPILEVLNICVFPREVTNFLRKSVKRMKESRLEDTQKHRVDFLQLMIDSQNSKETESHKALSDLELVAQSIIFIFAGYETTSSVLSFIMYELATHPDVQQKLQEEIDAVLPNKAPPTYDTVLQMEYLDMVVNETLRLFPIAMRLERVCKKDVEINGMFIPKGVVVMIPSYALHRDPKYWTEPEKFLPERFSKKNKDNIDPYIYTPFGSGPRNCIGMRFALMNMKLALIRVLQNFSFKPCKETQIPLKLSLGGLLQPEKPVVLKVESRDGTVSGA

[6] = Clearance in dog at 0.5 mg/kg, iv; assay type: ADME, organism-based, Canis lupus familiaris; settings: in vivo
[7] = Volume of distribution at steady state in dog at 0.5 mg/kg, iv; assay type: ADME, organism-based, Canis lupus familiaris; settings: in vivo, read-out: Vdss
[8] = Cmax in dog at 5 mg/kg, po; assay type: ADME, organism-based, Canis lupus familiaris; parameters: dose 5 mg/kg, route oral; settings: in vivo
[9] = Volume of distribution at steady state in mini-pig at 0.5 mg/kg, iv; assay type: ADME, organism-based, Sus scrofa domesticus; settings: in vivo, read-out: Vdss
[10] = Solubility of compound in fasted state simulated gastric fluid at pH 1.2; assay type: physicochemical
[11] = Solubility of compound in PBS at pH 7.4; assay type: physicochemical
[12] = Solubility of compound in fasted state simulated intestinal fluid at pH 6.5; assay type: physicochemical
[13] = system: Mus musculus; test: (§1) In vivo antagonist activity at glucocorticoid receptor in tumor of human HCC1806 cells xenografted in hsd:athymic Nude-Foxn1nu mouse assessed as reduction in cortisol-stimulated FKBP5 mRNA expression at 150 mg/kg, po administered as single dose via gavage and measured at 6 hrs post cortisol addition by qRT-PCR analysis (reference value: 2.3 to 4); assay type: functional
Summary of the method: (§2)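 HCC1806 TNBC xenograft tumors in mice. Cortisol 5 mg/kg given orally as a bolus to activate GR. The compound was given as a single oral gavage dose of 150 mg/kg, with vehicle controls. Tumors were collected 3 and 6 h after cortisol, and FKBP5 mRNA was measured by RT-qPCR relative to vehicle. n = 3 mice/group. One-way ANOVA with Dunnett's test versus vehicle.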

[14] = system: Mus musculus; test: as §1, with “at 3” for “at 6”; assay type: functional; summary of the method: as §2
[15] = Toxicity in female rat assessed as effect on clinical observation at 250 mg/kg/day, po administered once daily via gavage for 14 days; assay type: organism-based; settings: in vivo, 336 h
[16] = Toxicity in female rat assessed as effect on ovarian weight at 250 mg/kg/day, po administered once daily via gavage for 14 days; assay type: organism-based; settings: in vivo, 336 h

In the case of CC#C[C@]1(O)CC[C@H]2[C@@H]3CCC4=CC(=O)CC[C@]4(C)[C@H]3[C@@H](c3ccc(N(C)C)cc3)C[C@@]21C, the “Cp(f)” value [1] is reported as 400 nM, the EC50 [2] is reported as greater than 2500 nM and the IC50 [3] is reported as 29 nM. For the same compound, the Emax at 20 h [4] was 13.3%, the inhibition at 10 µM [5] was 34% and the clearance [6] was 10.2 mL/min/kg. For the same compound, the Vd [7] was 8.32 L/kg, the Cmax [8] was 1260 ng/mL and the Vd [9] was 1.45 L/kg. For the same compound, the solubility [10] was 1130 µM (≈ 504 µg/mL), the solubility [11] was 20.6 µM (≈ 9.18 µg/mL) and the solubility [12] was 59.5 µM (≈ 26.5 µg/mL). The “fold change (FC)” value [13] was 2.3, the “fold change (FC)” value [14] was 2.8 and the Activity [15] was “Non-Toxic”. The Activity [16] was “Non-Toxic”.
